NOD2 RIPK2 PPI: NOD2-RIPK2 binding disruptors in cells, primary screen, fluorescence, CHO cells, BLA complementation; Receptor-interacting serine/threonine-protein kinase 2 (Homo sapiens), O43353; CCF4 ratio; inhibition, % at 4.98 µM; 0.38% of 360,000 active; AID 624267, 2012; in the data active = inhibition above about 21%;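 note: 0% = vehicle only and 100% = reference blocker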
TLR9-MyD88 block: inhibitors of TLR9-MyD88 association in cells, primary screen, cell-based, CHO, BLA complementation, fluorescence | Toll-like receptor 9 (Homo sapiens) + Myeloid differentiation primary response protein … | CCF4 FRET ratio | inhibition, % at 4.98 µM | 0.21% of 340,000 active | AID 504734, 2011;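 active = inhibition above the mean over all tested compounds plus 3 SD, cut at about 21% in these data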;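 note: 0% = DMSO only wells and 100% = clavulanate BLA inhibitor control wells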
TLR4 MyD88 comp: inhibitors of TLR4-MyD88 association in cells, primary screen, cell-based, HeLa CL3-4, BLA complementation, FRET ratio | Toll-like receptor 4 (Homo sapiens) + Myeloid differentiation primary response protein … | HeLa CL3-4 TLR4/MyD88 BLA complementation | inhibition, % at 8.4 µM | 0.18% of 200,000 active | AID 861, 2007; in the data active = inhibition above about 25%;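 note: 0% = vehicle and 100% = reference inhibitor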
Target sequence (O00206 whole entry, looked up): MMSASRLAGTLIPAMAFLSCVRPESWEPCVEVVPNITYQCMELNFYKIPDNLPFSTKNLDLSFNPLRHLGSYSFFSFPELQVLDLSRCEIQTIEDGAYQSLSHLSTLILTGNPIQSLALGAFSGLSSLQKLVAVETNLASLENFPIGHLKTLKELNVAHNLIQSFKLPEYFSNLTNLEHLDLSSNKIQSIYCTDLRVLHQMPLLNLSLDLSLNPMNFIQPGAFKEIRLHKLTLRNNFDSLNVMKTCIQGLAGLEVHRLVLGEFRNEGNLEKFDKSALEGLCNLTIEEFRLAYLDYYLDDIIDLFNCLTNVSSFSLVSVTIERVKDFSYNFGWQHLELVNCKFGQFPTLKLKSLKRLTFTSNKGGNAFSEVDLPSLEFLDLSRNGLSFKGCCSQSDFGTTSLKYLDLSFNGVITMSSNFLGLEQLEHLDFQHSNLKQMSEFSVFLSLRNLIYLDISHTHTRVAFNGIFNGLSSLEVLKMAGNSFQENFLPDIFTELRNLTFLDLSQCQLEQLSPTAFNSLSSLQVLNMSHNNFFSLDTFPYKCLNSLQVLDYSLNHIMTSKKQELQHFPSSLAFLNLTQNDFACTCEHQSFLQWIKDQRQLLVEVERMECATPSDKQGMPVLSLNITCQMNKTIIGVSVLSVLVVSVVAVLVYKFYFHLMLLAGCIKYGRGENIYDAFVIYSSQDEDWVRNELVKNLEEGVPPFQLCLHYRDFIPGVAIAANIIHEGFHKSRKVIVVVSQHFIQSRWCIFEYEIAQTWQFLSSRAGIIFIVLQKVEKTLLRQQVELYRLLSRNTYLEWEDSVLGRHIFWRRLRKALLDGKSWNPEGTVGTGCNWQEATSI
Target sequence (Q99836 whole entry, looked up): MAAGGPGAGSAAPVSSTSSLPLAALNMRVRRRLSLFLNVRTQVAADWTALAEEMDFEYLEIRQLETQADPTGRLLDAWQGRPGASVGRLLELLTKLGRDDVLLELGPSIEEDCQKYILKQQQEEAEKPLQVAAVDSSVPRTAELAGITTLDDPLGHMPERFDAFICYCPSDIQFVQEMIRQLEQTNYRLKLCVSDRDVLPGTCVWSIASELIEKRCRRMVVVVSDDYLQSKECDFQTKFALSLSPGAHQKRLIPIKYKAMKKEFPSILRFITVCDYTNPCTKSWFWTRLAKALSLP
UPR CHOP act: activators of apoptotic CHOP UPR arm, primary screen, cell-based, CHO-CHOP luciferase reporter, luminescence, uHTS | activation, % at 10 µM | 0.34% of 330,000 active | UPR activation; percent of tunicamycin response over DMSO baseline;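 active = at 10 µM dose, activation of 40% or more, normalized to positive control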;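 note: 100% = tunicamycin at 10 µg/mL and 0% = DMSO alone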
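assay system = CHO CHOP reporter cells | amount = 500 CHO-CHOP cells per well | buffer or medium = F12 with 10% FBS | incubation = 16-18 h cell attachment, then 6 h compound exposure, 37 °C | detection = luminescence read with Steady-Glo | read-out = percent activation relative to tunicamycin control | controls = tunicamycin high control, DMSO low control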
CHOP inh: inhibitors of CHOP promoter induction, primary screen, cell-based, unfolded protein response, luciferase reporter | CHO-K1 CHOP-promoter luciferase, tunicamycin-induced, 15-18 h | inhibition, % at 10 µM | 3.8% of 220,000 active | AID 2732, 2010;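 active = compounds that reduced the stress-induced luciferase reporter signal by more than about 70% of percent inhibition, limit read from the data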;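 note: 0% = tunicamycin plus vehicle and 100% = wells without tunicamycin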
UPR XBP1 act: activators of adaptive XBP1 UPR arm, primary screen, cell-based, CHO-XBP1 luciferase reporter, luminescence, uHTS; 0.33% of 330,000 active; AID 463104, 2010; IRE1-XBP1 UPR activation; percent of tunicamycin response, DMSO as zero; activation, % at 20 µM;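 active = versus positive control, 20 µM dose yields 30% or more activation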;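 note: 100% = tunicamycin at 10 µg/mL and 0% = DMSO only wells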
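Signal: luciferase luminescence; Assay system: CHO-XBP1 luciferase reporter cells; Amount: one thousand reporter cells per well; Dosing: 20 µM single concentration, DMSO 1%; Benchmarks: high control tunicamycin 10 µg/mL final, low control DMSO vehicle only; Schedule: 6 h compound exposure at 37 °C, 5% CO2; Evaluation: percent activation relative to tunicamycin reference.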
The depositor's hits bear a star; nt = not tested or not shown. Many of the other results were omitted from the sample, so hits are more common in it than they were.

SMILES	NOD2 RIPK2 PPI	TLR9-MyD88 block	TLR4 MyD88 comp	UPR CHOP act	CHOP inh	UPR XBP1 act
Cc1cc(NC(=O)CSc2nnc(NCc3ccccc3)s2)no1	-3	1	nt	-1	10	0
O=C(CC1NC(=O)NC1=O)Nc1ccc(Cl)cc1 (stereo not drawn)	0	4	-10	2	75*	2
NC1=NC(=O)/C(=C/c2c(OS(=O)(=O)c3ccc(Cl)cc3)ccc3ccccc23)S1	-1	0	0	3	94*	0
CC(C)(C)c1ccc(C2CC2C(=O)N/N=C\c2cc3ccccc3nc2Cl)cc1 (stereo not drawn)	4	-13	-5	-3	0	-2
COc1ccc(Br)cc1C(=O)N/N=C/c1ccc([N+](=O)[O-])cc1	0	-11	-12	-1	100*	5
S=C(NCCC(c1ccccc1)c1ccccc1)Nc1ccccc1Cl	0	5	6	1	-1	-2
Cn1nc(C(C)(C)C)cc1C(=O)NCc1ccc(N2CCCC2=O)cc1	-11	-11	-14	6	83*	-2
Cc1cccc(N2CCN(CCCNC(=O)c3ccc(NC(=O)C4=CSCCO4)cc3)CC2C)c1 (stereo not drawn)	-3	-5	nt	0	nt	-3
Cc1ccc(C(C)C)c(OCc2ccc(C(=O)N/N=C/c3ccc(O)cc3O)cc2)c1	4	4	8	nt	52	nt
Cc1c(Cl)cccc1N=C1NC(=O)CS1	-4	1	nt	nt	nt	nt
CN(C)/C=C1/N=C(c2ccccc2)OC1=O	-14	3	2	6	0	0
CCN(CC)c1ccc(N=Cc2c(C)[nH]c3ccccc23)cc1	1	-10	-5	3	97*	0
CO/N=C/NC(=O)N1OC[C@@H]2COc3ccc4ccccc4c3[C@@H]21	4	-2	-4	-1	0	-1
CCCCC1CCC(C(=O)Nc2ccc(N3CCOCC3)cc2N2CCOCC2)CC1 (stereo not drawn)	10	1	nt	-2	nt	0
CC1CCN(S(=O)(=O)c2ccc(Cl)cc2Br)CC1	-13	-10	-4	-1	78*	1
O=c1[nH]c(C2CCCN(S(=O)(=O)c3ccc(F)cc3)C2)nc2c1nnn2Cc1ccccc1 (stereo not drawn)	1	3	7	2	90*	1
Cc1[nH]c2ccccc2c1CN1CCc2ccccc2C1	0	4	-7	9	91*	-3
COc1cc(OC)cc(-c2nc3ccccc3c(=O)n2OC(=O)c2ccccc2C)c1	7	6	7	0	94*	22
O=C1/C(=C/c2ccc(S(=O)(=O)O)cc2S(=O)(=O)O)CCc2ccccc21	3	nt	nt	nt	nt	nt
CN(C)c1ccccc1C(=O)N1CCCC(C(=O)c2ccc3ccccc3c2)C1 (stereo not drawn)	14	-9	9	0	51	-4
Cc1cc(N=Cc2c(O)n(-c3ccc4c(c3)OCO4)c(=O)c3ccccc23)ccn1	3	3	-2	1	94*	-1
C/C(=N\NC(=O)c1ccc([N+](=O)[O-])cc1Cl)c1ccccc1	3	1	-9	4	83*	6
Cc1ccc2cc(C)c3nnc(SCC(=O)Nc4nc5c(s4)CCCC5)n3c2c1	nt	nt	-16	nt	83*	nt
CCOC(=O)C1=C(C)NC(=O)C(C#N)C1c1ccco1 (stereo not drawn)	2	-2	3	-1	70*	-1
COc1ccc(Br)cc1[C@H]1[C@H]2C=CC[C@@H](C)[C@@H]2C(=O)N1Cc1ccccc1	-22	-2	nt	3	75*	0
SMILES	NOD2 RIPK2 PPI	TLR9-MyD88 block	TLR4 MyD88 comp	UPR CHOP act	CHOP inh	UPR XBP1 act
NS(=O)(=O)c1ccc(Cc2ncc(C(F)(F)F)cc2Cl)s1	5	-5	-6	1	38	-2
CCOC(=O)N1CCN(c2nc(C)cc(C(F)(F)F)n2)CC1	-3	-7	4	-1	71*	4
Cc1cc2c(c(SCC(=O)NCc3ccccc3Cl)n1)C(=O)OC2	-2	1	12	2	-6	-3
CCSc1nnc(NC(=O)C2CCN(S(=O)(=O)c3c(C)c(C)cc(C)c3C)CC2)s1	nt	nt	-11	3	78*	-1
CCCCN(C(=O)c1ccc(N2C(=O)c3ccccc3C2=O)cc1)c1c(N)n(CC(C)C)c(=O)[nH]c1=O	-7	-4	nt	2	nt	-2
CCOc1ccc(NS(=O)(=O)c2ccc(NS(=O)(=O)c3ccc(SC)cc3)cc2)cc1	-7	2	1	-1	95*	-1
O=C(COC(=O)Cc1ccc(Cl)cc1Cl)Nc1ccc(OC(F)F)cc1	-3	-8	-19	0	22	0
Cc1cc2cc(CNS(=O)(=O)c3ccc4ccccc4c3)ccc2n1C	-2	13	-1	-2	58	-2
CC(=O)N1CCN(CCS(=O)(=O)c2ccc(Br)cc2)CC1	-2	0	nt	0	nt	1
O=C(NCC(=O)N1CCN(c2ccccc2)CC1)c1ccco1	-4	-9	nt	2	nt	-2
C=CCc1c(C)nc(SCC(=C)C)[nH]c1=O	-7	-5	5	-1	-35	1
COc1ccc(Cl)cc1NC(=O)Nc1cccc([N+](=O)[O-])c1C	5	-5	2	0	84*	7
O=C(COC(=O)C12CC3CC(CC(C3)C1)C2)NC12CC3CC(CC(C3)C1)C2	-7	1	3	-1	76*	2
COc1ccc(CCNC(N)=S)cc1OC	6	-12	-1	0	32	-1
COc1cc(OC)cc(C(=O)OCC(=O)NCCCc2ccccc2)c1	-5	0	nt	0	nt	-5
N#C/C(=C(/O)COC(=O)CCCNC(=O)c1ccc(Cl)cc1)c1nc2ccccc2[nH]1	-6	-2	-10	4	-5	-2
Cc1ccc(S(=O)(=O)NC(CC(C)C)C(=O)Nc2nccs2)cc1 (stereo not drawn)	-1	1	0	0	-2	-4
Cc1ccc(OCCCC(=O)Nc2ccc(Br)cc2)cc1	0	3	2	-1	74*	-2

Source: PubChem BioAssay
